Assay results published in ChEMBL document CHEMBL1150335, “Benzoylurea derivatives as a novel class of antimitotic agents: synthesis, anticancer activity, and structure-activity relationships” (J Med Chem, 2008).
The source made the active and inactive calls. No cut-off for these calls is given here.

How the values were obtained:
CCRF-CEM [1] = assay: Antiproliferative activity against human CEM cells after 72 hrs by trypan blue assay; assay type: functional, cell-based
Outline: (§1)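 Cells kept in RPMI-1640 with 10% heat-inactivated fetal calf serum, penicillin and streptomycin, 5% CO2, 37 °C, used in exponential growth. 1 × 10⁵ cells per well exposed to compound at 0.001–10 µM at 37 °C (48 h in methods, 72 h in table footnotes). Viability by Trypan blue versus untreated controls. IC50 by nonlinear regression, duplicate, three repeats.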

[2] = Inhibition of beta tubulin polymerization at 20 uM
Bel-7402 [3] = assay: Antitumor activity against human Bel7402 cells xenografted BALB/c mouse assessed as inhibition of tumor growth at 10 mg/kg, ip q2d after 25 days relative to control; assay type: functional; conditions: Bel-7402, ip, 600 h, route intraperitoneal
Outline: (§2)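 Male Balb/c nude mice (16-20 g, 6-7 weeks) given sc Bel-7402 cells, 5 × 10⁶ per mouse, on the back. Six injections q2d. Tumor volume measured weekly by calipers = length × width² × 0.52. Body weight recorded before and after treatment.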

Bel-7402 [4] = assay: Antitumor activity against human Bel7402 cells xenografted ip dosed BALB/c mouse assessed as inhibition of tumor growth after 25 days relative to control; assay type: functional; conditions: Bel-7402, ip, 600 h
Outline: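 Male Balb/c nude mice (16-20 g, 6-7 weeks) given sc Bel-7402 cells (5 × 10⁶/mouse) on the back. On day 12 they were randomized (5/group) to solvent control or 5 or 10 mg/kg ip, six doses q2d. Tumors were measured weekly by caliper, volume = length × width² × 0.52. Inhibition was taken versus solvent-treated controls on day 25 post-treatment.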

[5] = Inhibition of beta tubulin polymerization
LoVo = assay: Antiproliferative activity against human LOVO cells after 72 hrs by trypan blue assay; assay type: functional, cell-based; outline: as §1
Daudi = assay: Antiproliferative activity against human Daudi cells after 72 hrs by trypan blue assay; assay type: functional, cell-based; outline: as §1
MCF7 = assay: Antiproliferative activity against human MCF7 cells after 72 hrs by trypan blue assay; assay type: functional, cell-based; conditions: MCF7, 72 h; outline: as §1
CCRF-CEM [6] = assay: Cell cycle arrest in human CEM cells assessed as accumulation at M phase at <0.01 uM after 12 hrs by flow cytometry; assay type: functional
[7] = Antiproliferative activity against human DND1A cells after 72 hrs by trypan blue assay; assay type: functional, cell-based; outline: as §1
[8] = Inhibition of beta tubulin polymerization at 1 uM
PC-3 = assay: Antiproliferative activity against human PC3 cells after 72 hrs by trypan blue assay; assay type: functional, cell-based; conditions: PC-3, 72 h; outline: as §1
CCRF-CEM [9] = assay: Cell cycle arrest in human CEM cells assessed as morphological changes at 0.014 uM after 24 hrs by Giemsa staining
Mus musculus = assay: Toxicity in human Bel7402 cells xenografted BALB/c mouse assessed as body weight at 10 mg/kg, ip q2d after 25 days relative to control; assay type: organism-based, Bel-7402; parameters: dose 10 mg/kg, route intraperitoneal; conditions: in vivo, 600 h; outline: as §2
DU-145 = assay: Antiproliferative activity against human DU145 cells after 72 hrs by trypan blue assay; assay type: functional, cell-based; conditions: DU-145, 72 h; outline: as §1
CCRF-CEM [10] = assay: Cell cycle arrest in human CEM cells assessed as accumulation at G2/M phase at 0.22 uM after 4 to 24 hrs by flow cytometry; assay type: functional, cell-based
Outline: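 CEM cells exposed to 0.22 µM compound or left untreated for 4, 12 or 24 h. Fixed in 70% ethanol for at least 12 h at 4 °C, then RNase A 50 µg/mL at 37 °C for 30 min and propidium iodide 50 µg/mL final at 4 °C for 30 min. At least 10⁴ events read by flow cytometry for DNA profile.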

[11] = Antiproliferative activity against human MIA cells after 72 hrs by trypan blue assay; assay type: functional, cell-based; outline: as §1
Bel-7402 [12] = assay: Antiproliferative activity against human Bel7402 cells after 72 hrs by trypan blue assay; assay type: functional, cell-based; conditions: Bel-7402, 72 h; outline: as §1
Bel-7402 [13] = assay: Antitumor activity against human Bel7402 cells xenografted BALB/c mouse assessed as inhibition of tumor growth at 5 mg/kg, ip q2d after 25 days relative to control; assay type: functional; conditions: Bel-7402, ip, 600 h, route intraperitoneal; outline: as §2
CCRF-CEM [14] = assay: Induction of apoptosis in human CEM cells assessed as Bcl2 phosphorylation at 0.014 to 0.27 uM after 12 to 24 hrs by Western blot; assay type: functional, cell-based
Outline: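 CEM cells exposed to 0.014–0.27 µM for 12 or 24 h, then lysed in Tris-HCl pH 7.4 buffer with detergents and protease/phosphatase inhibitors. Equal lysate run on 10% SDS-PAGE and transferred to PVDF. Blocked in 5% milk/TBST, probed with anti-Bcl-2 monoclonal and HRP secondary, detected by ECL; phosphorylated Bcl-2 seen as a separate band.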

Row | SMILES | IC50 (CCRF-CEM [1]) | other results
1 | CC(Br)C(=O)Nc1ccc(F)c(C(=O)NC(N)=O)c1 (stereo not given) | 520 nM | 
2 | C[C@@H](Br)C(=O)Nc1cccc(C(=O)NC(N)=O)c1 | 1470 nM | 
3 | COc1ccc(C(=O)NC(N)=O)cc1NC(=O)C(C)Br (stereo not given) | > 20000 nM | 
4 | Cc1ccc(C(=O)NC(N)=O)cc1NC(=O)CBr | 4280 nM | 
5 | COc1ccc(C(=O)NC(N)=O)cc1NC(=O)CBr | 1880 nM | 
6 | CC(=O)O[C@H]1C(=O)[C@@]2(C)[C@H]([C@H](OC(=O)c3ccccc3)[C@]3(O)C[C@H](OC(=O)[C@H](O)[C@@H](NC(=O)c4ccccc4)c4ccccc4)C(C)=C1C3(C)C)[C@]1(OC(C)=O)CO[C@@H]1C[C@@H]2O |  | Activity [2]: inactive
7 | CC(Br)C(=O)Nc1cc(C(=O)NC(N)=O)cc([N+](=O)[O-])c1 (stereo not given) | 1580 nM | 
8 | NC(=O)NC(=O)c1cccc(NC(=O)CI)c1 | < 10 nM | inhibition in vivo at 10 mg/kg (Bel-7402 [3]): 57%; LD50 (Bel-7402 [4]): 31 mg/kg
9 | NC(=O)NC(=O)c1ccc(O)c(NC(=O)CBr)c1 | > 20000 nM | 
10 | Cc1ccc(NC(=O)C(C)Br)cc1C(=O)NC(N)=O (stereo not given) | > 20000 nM | 
11 | CC(Br)C(=O)Nc1ccc(Br)c(C(=O)NC(N)=O)c1 (stereo not given) | 7630 nM | 
12 | NC(=O)NC(=O)c1cc(NC(=O)CCl)ccc1Cl | 2440 nM | 
13 | CC(Cl)C(=O)Nc1cc(C(=O)NC(N)=O)ccc1Cl (stereo not given) | > 20000 nM | 
14 | NC(=O)NC(=O)c1ccc(Cl)c(NC(=O)CCl)c1 | 15900 nM | 
15 | Cc1c(NC(=O)CBr)cccc1C(=O)NC(N)=O | 1710 nM | 
16 | COC(=O)c1cc(NC(=O)C(C)Br)cc(C(=O)NC(N)=O)c1 (stereo not given) | 2700 nM | 
17 | Cc1ccc(C(=O)NC(N)=O)cc1NC(=O)C(C)Br (stereo not given) | 3360 nM | 
18 | CC(Br)C(=O)Nc1cc(C(=O)NC(N)=O)cs1 (stereo not given) | 3940 nM | 
19 | NC(=O)NC(=O)c1ccc(F)c(NC(=O)CBr)c1 | 2290 nM | 
20 | NC(=O)NC(=O)c1cc(NC(=O)CI)ccc1F | < 10 nM | IC50 [5]: 710 nM; IC50 (LoVo): 190 nM; IC50 (Daudi): < 10 nM; IC50 (MCF7): < 10 nM; Activity (CCRF-CEM [6]): 37.6%; IC50 [7]: 20 nM; Activity [8]: Active; IC50 (PC-3): 190 nM; Activity (CCRF-CEM [9]): Active; inhibition in vivo at 10 mg/kg (Bel-7402 [3]): 86%; Activity (Mus musculus): 21.6 g; IC50 (DU-145): 220 nM; Activity (CCRF-CEM [10]): Active; IC50 [11]: 54 nM; IC50 (Bel-7402 [12]): 160 nM; LD50 (Bel-7402 [4]): 38.8 mg/kg; inhibition in vivo at 5 mg/kg (Bel-7402 [13]): 62%; Activity (CCRF-CEM [14]): Active
21 | Cc1c(NC(=O)C(C)Cl)cccc1C(=O)NC(N)=O (stereo not given) | > 20000 nM | 
22 | NC(=O)NC(=O)c1cc(NC(=O)CBr)cc([N+](=O)[O-])c1 | 1530 nM | 
23 | Cc1ccc(NC(=O)CI)cc1C(=O)NC(N)=O | 20000 nM | 
24 | Cc1ccc(C(=O)NC(N)=O)cc1NC(=O)C(C)Cl (stereo not given) | > 20000 nM | 
25 | NC(=O)NC(=O)c1cc(NC(=O)CCl)ccc1F | 7680 nM | 

Row | SMILES | IC50 (CCRF-CEM [1]) | other results
26 | NC(=O)NC(=O)c1csc(NC(=O)CBr)c1 | 1130 nM | 
27 | NC(=O)NC(=O)c1ccc(F)c(NC(=O)CCl)c1 | > 20000 nM | 
28 | CC(Br)C(=O)Nc1cc(C(=O)NC(N)=O)ccc1Cl (stereo not given) | 9800 nM | 
29 | NC(=O)NC(=O)c1ccc(O)c(NC(=O)CCl)c1 | > 20000 nM | 
30 | CC[C@]1(O)C[C@H]2CN(CCc3c([nH]c4ccccc34)[C@@](C(=O)OC)(c3cc4c(cc3OC)N(C=O)[C@H]3[C@@](O)(C(=O)OC)[C@H](OC(C)=O)[C@]5(CC)C=CCN6CC[C@]43[C@@H]65)C2)C1 |  | Activity [2]: Active
31 | COc1ccc(NC(=O)CBr)cc1C(=O)NC(N)=O | 1570 nM | 
32 | C[C@H](Br)C(=O)Nc1cccc(C(=O)NC(N)=O)c1 | 1470 nM | 
33 | NC(=O)NC(=O)c1ccc(NC(=O)CBr)o1 | 4050 nM | 
34 | CC(Br)C(=O)Nc1cc(C(=O)NC(N)=O)ccc1F (stereo not given) | 3130 nM | 
35 | CC(Br)C(=O)Nc1ccc(Cl)c(C(=O)NC(N)=O)c1 (stereo not given) | 2550 nM | 
36 | NC(=O)NC(=O)c1cc(NC(=O)CBr)ccc1Br | 1160 nM | 
37 | COc1ccc(C(=O)NC(N)=O)cc1NC(=O)C(C)Cl (stereo not given) | > 20000 nM | 
38 | NC(=O)NC(=O)c1cc(NC(=O)CBr)ccc1Cl | 540 nM | 
39 | CC(Br)C(=O)Nc1ccc(C(=O)NC(N)=O)o1 (stereo not given) | 9440 nM | 
40 | Cc1ccc(C(=O)NC(N)=O)cc1NC(=O)CCl | 3360 nM | 
41 | Cc1c(NC(=O)C(C)Br)cccc1C(=O)NC(N)=O (stereo not given) | 480 nM | 
42 | Cc1ccc(NC(=O)CBr)cc1C(=O)NC(N)=O | 4760 nM | 
43 | COc1ccc(C(=O)NC(N)=O)cc1NC(=O)CCl | > 20000 nM | 
44 | COC(=O)c1cc(NC(=O)CBr)cc(C(=O)NC(N)=O)c1 | 1300 nM | 
45 | COC(=O)c1cc(NC(=O)CI)cc(C(=O)NC(N)=O)c1 | 1910 nM | 
46 | Cc1c(NC(=O)CCl)cccc1C(=O)NC(N)=O | 2700 nM | 
47 | NC(=O)NC(=O)c1ccc(NC(=O)CCl)o1 | 16600 nM | 
48 | NC(=O)NC(=O)c1ccc(Cl)c(NC(=O)CBr)c1 | 2910 nM | 
49 | NC(=O)NC(=O)c1cc(NC(=O)CBr)ccc1F | < 10 nM | IC50 (Daudi): 15 nM; IC50 (MCF7): 80 nM; Activity (CCRF-CEM [6]): 31.3%; inhibition in vivo at 10 mg/kg (Bel-7402 [3]): 52%; Activity (Mus musculus): 18.6 g; inhibition in vivo at 5 mg/kg (Bel-7402 [13]): 37%
